Assay [1] has as its system MCF7. Kind of assay: Cytotoxicity against human MCF7 cells by resazurin reduction test. It is filed as functional, cell-based. The method in brief:
(§1)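 Cells seeded at 5 × 10³ per well and allowed to adhere 16 h. Compounds are made up from DMSO stocks, with DMSO held at 0.5% (v/v) at every concentration, and added as a 4× solution in MEM. Continuous exposure lasts 48 h. Resazurin at 25 µg/mL in MEM without serum or phenol red is then given for 1 h at 37 °C, 5% CO₂. Fluorescence is read at ex 530/em 590 nm. IC50 comes from the blank-subtracted concentration–response curve, expressed as percent of control wells.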
(The colour change of resazurin is a common sign of viable cells or microbes.)

The subject of assay [2] is L929. Put plainly: Effect on oxidative stress in mouse L929 cells assessed as glutathione depletion at 50 uM after 4 hrs. It is filed as functional. In short, it runs like this: (§2)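 L929 cells seeded at 5 × 10³ per well and grown 48 h to about 90% confluence. Treatment runs in HBSS/15 mM Hepes pH 7.4 for 4 h at 37 °C. Cells are then washed and incubated 15 min with 7.5 µM monochlorobimane before the fluorescence read. Depletion counts as significant below 80% of control. Positive control is 100 µM diethylmaleate.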

Assay [3] concerns L929. Put plainly: Effect on oxidative stress in mouse L929 cells assessed as cytolysis at 50 uM after 4 hrs by calcein-AM assay. It is filed as functional. In short, it runs like this: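 L929 cells seeded at 5 × 10³ per well and grown 48 h to about 90% confluence. Cells are washed with HBSS/Hepes, then exposed 4 h at 37 °C in complete medium with 0.5% DMSO vehicle, in triplicate. Tween 80 is the lysis control. Detached cells are checked by microscopy, then 4 µM calcein-AM is added for 1 h and read at ex 485/em 530 nm. Percent intact cells = (sample − 100%-lysis background)/(vehicle − background) × 100.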

For assay [4], the system named is A549. Put plainly: Cytotoxicity against human A549 cells by resazurin reduction test. It is filed as functional, cell-based. The method in brief:
as §1

In assay [5] the test system is PC-3. Put plainly: Cytotoxicity against human PC3 cells by resazurin reduction test. It is filed as functional, cell-based. The method in brief:
as §1

Assay [6] has as its system DLD-1. Kind of assay: Cytotoxicity against human DLD1 cells by resazurin reduction test. It is filed as functional, cell-based. In short, it runs like this:
as §1

For assay [7], the system named is PA-1. Put plainly: Cytotoxicity against human PA1 cells by resazurin reduction test. It is filed as functional, cell-based. In short, it runs like this: as §1
Assay [8] can be described thus: Cytotoxicity against human M4Beu cells by resazurin reduction test. It is filed as functional, cell-based. The method in brief:
as §1

The test system of assay [9] is L929. Put plainly: Growth inhibition in mouse L929 cells after 48 hrs. It is filed as functional. Set-up: concentration or dose not given beside the values.
Assay [10] is described as follows: Cytotoxicity against human primary fibroblasts by resazurin reduction test. It is filed as cell-based. The following applies: Fibroblast. The method in brief: as §1
The subject of assay [11] is L929. Kind of assay: Effect on oxidative stress in mouse L929 cells assessed as glutathione depletion at 6.25 uM after 4 hrs. It is filed as functional. In short, it runs like this: as §2
The test system of assay [12] is L929. Put plainly: Effect on oxidative stress in mouse L929 cells assessed as ROS production at 6.25 uM after 4 hrs by 2',7'-dichlorofluorescein-diacetate assay. It is filed as functional. The method in brief: (§3)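 L929 cells seeded at 5 × 10³ per well and grown 48 h to about 90% confluence. Cells are loaded with 20 µM DCFH-DA in HBSS/15 mM Hepes pH 7.4 for 1 h at 37 °C, washed, then treated in the same buffer at 37 °C. Fluorescence is read after 4 h at 485/530 nm and expressed as percent of control. Above 150% counts as significant; 100 µM tert-butyl hydroperoxide serves as positive control.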

Assay [13] relates to L929. Put plainly: Effect on oxidative stress in mouse L929 cells assessed as ROS production at 12.5 uM after 4 hrs by 2',7'-dichlorofluorescein-diacetate assay. It is filed as functional. In short, it runs like this: as §3
Assay [14] has as its system L929. Put plainly: Effect on oxidative stress in mouse L929 cells assessed as ROS production at 25 uM after 4 hrs by 2',7'-dichlorofluorescein-diacetate assay. It is filed as functional. In short, it runs like this: as §3

These results are taken from ChEMBL document CHEMBL1157206 (Bioorg Med Chem, 2008).

As a reminder, the IC50 is the concentration needed to halve the response being measured. With `CC(=O)OC[C@H]1O[C@@H](NC(=O)c2ccc(NC(=O)CCCc3ccc(N(CCCl)CCCl)cc3)cc2)[C@H](F)[C@@H](OC(C)=O)[C@@H]1OC(C)=O`, the IC50 in assay [1] was 5 µM; in assay [4], 2.7 µM; in assay [5], 1.4 µM; in [6], 3 µM; in [7], 0.3 µM; in assay [8] it was 7 µM. In assay [10], this compound showed an IC50 of 4 µM. The Activity result in assay [2] and in assay [3] was “<=80%” in each case. The “inhibition (INH)” value in assay [9] turned out to be 50%.
As for `O=C(O)CCCc1ccc(N(CCCl)CCCl)cc1` [CHLORAMBUCIL], the IC50 in assay [1] is above 100 µM; in [4] it was 43 µM; in assay [6], 47 µM; in [7], 2.8 µM; in [8], above 100 µM; in assay [10] it was 99 µM. The Activity entry in [11] is “<=80%”; in [12] it was “>=150%”. For the same compound, the “inhibition (INH)” value in assay [9] is listed as 30%.
With `CC(=O)OC[C@H]1O[C@@H](Oc2ccc(NC(=O)CNC(=O)CCCc3ccc(N(CCCl)CCCl)cc3)cc2)[C@H](F)[C@@H](OC(C)=O)[C@@H]1OC(C)=O`, the IC50 stood at 14 µM in assay [1]; 10 µM in [4]; 8 µM in assay [5]; 6 µM in [6]; 1.6 µM in assay [7]; 14 µM in assay [8]. The compound also gave an IC50 in [10] of 16 µM. Also, the “inhibition (INH)” value in [9] was determined as 40%.
Regarding `CC(=O)OC[C@H]1O[C@@H](NC(=O)CCCNC(=O)CCCc2ccc(N(CCCl)CCCl)cc2)[C@H](F)[C@@H](OC(C)=O)[C@@H]1OC(C)=O`, the IC50 came out at 12 µM in assay [1]; 13 µM in [4]; 3 µM in [5]; 9 µM in [6]; 0.27 µM in [7]; 9 µM in [8]. This compound also registered an IC50 in [10] of 4.1 µM. For the same compound, in assay [12], the Activity result is “>=150%”. In assay [9], the “inhibition (INH)” value came out at 50%.
`CC(=O)OC[C@H]1O[C@@H](Oc2ccc(NC(=O)CCCc3ccc(N(CCCl)CCCl)cc3)cc2)[C@H](F)[C@@H](OC(C)=O)[C@@H]1OC(C)=O`: the IC50 in [1] is 26 µM; in assay [4], 1.9 µM; in assay [5], 11 µM; in [6], 10 µM; in [7] it was 0.76 µM; in assay [8], above 50 µM. The same compound displayed an IC50 in [10] above 50 µM. For the same compound, the Activity result in assay [11] is recorded as “<=80%”.
For `CC(=O)OC[C@H]1O[C@@H](NC(=O)NCCCc2ccc(N(CCCl)CCCl)cc2)[C@H](F)[C@@H](OC(C)=O)[C@@H]1OC(C)=O`, the IC50 turned out to be 26.4 µM in assay [1]; 8 µM in [4]; 4 µM in assay [5]; 7 µM in assay [6]; 0.6 µM in assay [7]; 27 µM in assay [8]. Moreover, in assay [10], the IC50 was 13 µM. In addition, in assay [13], the Activity result is on record as “>=150%”. For the same compound, in assay [9], the “inhibition (INH)” value is 40%.
Take `CC(=O)OC[C@H]1O[C@@H](NC(=O)CNC(=O)CCCc2ccc(N(CCCl)CCCl)cc2)[C@H](F)[C@@H](OC(C)=O)[C@@H]1OC(C)=O`: the IC50 in assay [1] amounted to 8 µM; in assay [4], 5 µM; in assay [5] it was 10 µM; in assay [6], 4 µM; in assay [7], 1 µM; in [8], 6.8 µM. Also, the IC50 in assay [10] worked out at 4.1 µM. Further, the Activity result in assay [14] is reported as “>=150%”. The “inhibition (INH)” value in [9] is 70%.
With `CC(=O)OC[C@H]1O[C@@H](NC(=O)CCCc2ccc(N(CCCl)CCCl)cc2)[C@H](F)[C@@H](OC(C)=O)[C@@H]1OC(C)=O`, the IC50 in assay [1] was found to be 27 µM; in assay [4] it was 5.4 µM; in assay [5], 4.4 µM; in [6], 7.1 µM; in assay [7], 1.3 µM; in assay [8], 27 µM. The same compound had an IC50 in [10] of 11 µM.
In the case of `CC(=O)OC[C@H]1O[C@@H](NC(=O)CCNC(=O)CCCc2ccc(N(CCCl)CCCl)cc2)[C@H](F)[C@@H](OC(C)=O)[C@@H]1OC(C)=O`, the IC50 is 13 µM in assay [1]; 9.2 µM in assay [4]; 3.7 µM in [5]; 11 µM in assay [6]; 0.24 µM in [7]; 15 µM in assay [8]. Further, the IC50 in [10] is 7 µM. Moreover, the Activity result in assay [2] is recorded as “<=80%”. Further, the “inhibition (INH)” value in assay [9] worked out at 50%.
